Blank lines part the entries; values can stand above or below the compound they belong to. Calls of active or inactive are those of the source. No cut-off for these calls is given here.
Legend:
[1] = Intrinsic clearance in mouse liver microsomes by LC-MS/MS analysis; format: ADME; conditions: read-out: CLH
[2] = target: T1, Phosphatidylinositol 4,5-bisphosphate 3-kinase catalytic subunit delta isoform (Homo sapiens, UniProt O00329); assay: Inhibition of PI3Kdelta (unknown origin)
T1 sequence (O00329 whole entry): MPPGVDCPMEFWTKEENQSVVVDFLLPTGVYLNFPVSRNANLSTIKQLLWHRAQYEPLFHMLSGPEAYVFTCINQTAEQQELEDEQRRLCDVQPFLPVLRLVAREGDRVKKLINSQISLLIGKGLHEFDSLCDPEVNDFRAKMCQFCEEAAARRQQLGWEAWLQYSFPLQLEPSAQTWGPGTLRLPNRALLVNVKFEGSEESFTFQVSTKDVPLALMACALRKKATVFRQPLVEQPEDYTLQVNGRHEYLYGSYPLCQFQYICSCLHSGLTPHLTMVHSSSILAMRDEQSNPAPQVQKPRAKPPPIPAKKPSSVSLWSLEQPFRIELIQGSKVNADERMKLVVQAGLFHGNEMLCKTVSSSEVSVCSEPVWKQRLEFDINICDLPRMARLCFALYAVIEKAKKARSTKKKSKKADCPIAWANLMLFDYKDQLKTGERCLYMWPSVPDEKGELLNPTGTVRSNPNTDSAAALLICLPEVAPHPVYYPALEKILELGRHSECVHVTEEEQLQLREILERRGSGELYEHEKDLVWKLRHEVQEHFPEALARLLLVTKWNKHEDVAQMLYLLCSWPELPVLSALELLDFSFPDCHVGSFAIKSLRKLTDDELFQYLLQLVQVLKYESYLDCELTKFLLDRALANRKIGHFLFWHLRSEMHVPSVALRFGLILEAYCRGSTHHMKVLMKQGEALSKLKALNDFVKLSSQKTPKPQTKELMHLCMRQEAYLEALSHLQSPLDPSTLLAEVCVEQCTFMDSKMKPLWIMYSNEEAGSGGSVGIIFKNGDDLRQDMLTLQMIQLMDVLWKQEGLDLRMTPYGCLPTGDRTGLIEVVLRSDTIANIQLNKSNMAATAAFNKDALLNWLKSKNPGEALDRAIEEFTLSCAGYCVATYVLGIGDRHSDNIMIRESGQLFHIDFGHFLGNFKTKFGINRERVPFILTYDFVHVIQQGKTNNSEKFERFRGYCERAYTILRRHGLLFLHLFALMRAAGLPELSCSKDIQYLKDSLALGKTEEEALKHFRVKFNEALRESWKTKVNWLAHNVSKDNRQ

[3] = target: T2, Phosphatidylinositol 3-kinase catalytic subunit type 3 (Homo sapiens, UniProt Q8NEB9); assay: Inhibition of recombinant human VPS34 using L-alpha-phosphatidylinositol as substrate incubated for 10 mins by luminescence based ATP detection assay
T2 sequence (Q8NEB9 whole entry): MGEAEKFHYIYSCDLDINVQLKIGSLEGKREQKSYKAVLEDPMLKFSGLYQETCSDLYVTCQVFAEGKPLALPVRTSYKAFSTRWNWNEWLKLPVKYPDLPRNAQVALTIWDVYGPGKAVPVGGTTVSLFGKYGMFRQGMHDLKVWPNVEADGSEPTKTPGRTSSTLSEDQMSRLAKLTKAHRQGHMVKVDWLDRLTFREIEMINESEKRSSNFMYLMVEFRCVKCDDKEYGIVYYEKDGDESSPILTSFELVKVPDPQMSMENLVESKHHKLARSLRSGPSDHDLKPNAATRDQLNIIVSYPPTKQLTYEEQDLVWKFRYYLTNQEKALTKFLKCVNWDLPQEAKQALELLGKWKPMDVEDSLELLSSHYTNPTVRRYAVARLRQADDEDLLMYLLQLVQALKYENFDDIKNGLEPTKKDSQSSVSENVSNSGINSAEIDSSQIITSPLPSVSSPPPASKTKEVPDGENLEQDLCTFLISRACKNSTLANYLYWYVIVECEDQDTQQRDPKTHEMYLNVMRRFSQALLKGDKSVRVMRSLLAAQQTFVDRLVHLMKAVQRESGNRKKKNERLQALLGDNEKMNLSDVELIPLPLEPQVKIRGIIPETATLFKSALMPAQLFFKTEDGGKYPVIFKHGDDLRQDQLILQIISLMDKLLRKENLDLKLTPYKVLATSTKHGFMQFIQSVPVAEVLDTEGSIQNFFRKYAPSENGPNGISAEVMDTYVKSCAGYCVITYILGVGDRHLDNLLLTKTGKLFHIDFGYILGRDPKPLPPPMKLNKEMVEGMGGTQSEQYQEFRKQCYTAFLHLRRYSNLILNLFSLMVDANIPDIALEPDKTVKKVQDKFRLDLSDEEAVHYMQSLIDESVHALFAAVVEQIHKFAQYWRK
How it was run: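 VPS34 biochemical IC50 was measured with a luminescence-based ATP detection read-out.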

[4] = target: T2, Phosphatidylinositol 3-kinase catalytic subunit type 3; assay: Inhibition of VPS34 in human U2OS cells incubated for 2 hrs by GFP-FYVE reporter gene assay; format: cell-based
Homo sapiens [5] = species on record: Homo sapiens; assay: Selectivity ratio of IC50 for PI3Kdelta (unknown origin) to recombinant human VPS34
Homo sapiens [6] = species on record: Homo sapiens; assay: Selectivity ratio of IC50 for TAK1 (unknown origin) to recombinant human VPS34
Homo sapiens [7] = species on record: Homo sapiens; assay: Selectivity ratio of IC50 for PI3Kalpha (unknown origin) to recombinant human VPS34
Homo sapiens [8] = species on record: Homo sapiens; assay: Selectivity ratio of IC50 for PI3Kbeta (unknown origin) to recombinant human VPS34
Homo sapiens [9] = species on record: Homo sapiens; assay: Selectivity ratio of IC50 for PI3Kgamma (unknown origin) to recombinant human VPS34
[10] = target: T2, Phosphatidylinositol 3-kinase catalytic subunit type 3; assay: Inhibition of VPS34 in human DLD1 cells assessed as prevention of NCOA4 protein degradation at 1 to 10 uM incubated for 24 hrs by Western blot analysis; format: cell-based; conditions: DLD-1
[11] = target: T2, Phosphatidylinositol 3-kinase catalytic subunit type 3; assay: Inhibition of VPS34 in human DLD1 cells assessed as prevention of p62 degradation at 1 to 10 uM incubated for 24 hrs by Western blot analysis; format: cell-based; conditions: DLD-1
[12] = target: T2, Phosphatidylinositol 3-kinase catalytic subunit type 3; assay: Inhibition of VPS34 in human DLD1 cells assessed as prevention of NBR1 protein degradation at 1 to 10 uM incubated for 24 hrs by Western blot analysis; format: cell-based; conditions: DLD-1
[13] = target: T2, Phosphatidylinositol 3-kinase catalytic subunit type 3; assay: Inhibition of VPS34 in human DLD1 cells assessed as prevention of NDP52 protein degradation at 1 to 10 uM incubated for 24 hrs by Western blot analysis; format: cell-based; conditions: DLD-1
[14] = target: T2, Phosphatidylinositol 3-kinase catalytic subunit type 3; assay: Inhibition of VPS34 in human DLD1 cells assessed as prevention of FTH1 protein degradation at 1 to 10 uM incubated for 24 hrs by Western blot analysis; format: cell-based; conditions: DLD-1
[15] = target: T2, Phosphatidylinositol 3-kinase catalytic subunit type 3; assay: Inhibition of VPS34 in human DLD1 cells assessed as increase in LC3-1 protein expression at 1 to 10 uM incubated for 24 hrs by Western blot analysis; format: cell-based; conditions: DLD-1
[16] = target: T2, Phosphatidylinositol 3-kinase catalytic subunit type 3; assay: Inhibition of VPS34 in human DLD1 cells assessed as increase in LC3-2 protein expression at 1 to 10 uM incubated for 24 hrs by Western blot analysis; format: cell-based; conditions: DLD-1
[17] = Systemic clearance in C57BL/6 mouse at 10 mg/kg, po; format: ADME, organism-based; conditions: in vivo
How it was run: (§1)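 Pharmacokinetics in C57BL/6 mice after a single dose, either intravenous at 2 mg/kg or oral at 10 mg/kg. Mean parameters reported: AUCinf, CL, Vdss, t1/2, Tmax, Cmax and F. Clearance was also expressed as a percentage of hepatic blood flow.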

Mus musculus [18] = assay: Systemic clearance in C57BL/6 mouse at 10 mg/kg, po relative to hepatic blood flow; format: ADME, organism-based, Liver; conditions: in vivo; how it was run: as §1
[19] = AUC (0 to infinity) in C57BL/6 mouse at 2 mg/kg, iv; format: ADME, organism-based; parameters: dose 2 mg/kg, route intravenous, time infinity; conditions: in vivo; how it was run: as §1
[20] = AUC (0 to infinity) in C57BL/6 mouse at 10 mg/kg, po; format: ADME, organism-based; parameters: dose 10 mg/kg, route oral, time infinity; conditions: in vivo; how it was run: as §1
[21] = Clearance in C57BL/6 mouse at 2 mg/kg, iv; format: ADME, organism-based; conditions: in vivo; how it was run: as §1
[22] = Volume of distribution at steady state in C57BL/6 mouse at 2 mg/kg, iv; format: ADME, organism-based; conditions: in vivo, read-out: Vdss; how it was run: as §1
[23] = Half life in C57BL/6 mouse at 2 mg/kg, iv; format: ADME, organism-based; conditions: in vivo; how it was run: as §1
[24] = Tmax in C57BL/6 mouse at 10 mg/kg, po; format: ADME, organism-based; conditions: in vivo; how it was run: as §1
[25] = Cmax in C57BL/6 mouse at 10 mg/kg, po; format: ADME, organism-based; parameters: dose 10 mg/kg, route oral; conditions: in vivo; how it was run: as §1
[26] = Oral bioavailability in C57BL/6 mouse at 10 mg/kg; format: ADME, organism-based; conditions: in vivo; how it was run: as §1
Mus musculus [27] = assay: Inhibition of autophagy in athymic nude mouse xenografted with human RKO cells assessed as accumulation of LC3-2 protein at 50 mg/kg, po bid for 7 days by SDS-PAGE analysis; format: functional, organism-based; conditions: TDE = time-dependent effect
How it was run: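 Nude mice bearing RKO colon cancer tumors were dosed orally at 50 mg/kg twice daily (BID) for 7 days. LC3-II in tumor samples was followed over time by immunoblot, one lane per individual mouse.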

RKO = assay: Antitumor activity against human RKO cells xenografted in athymic nude mouse assessed as reduction in tumor volume at 50 mg/kg, po bid for 7 days; format: functional, organism-based
[28] = target: Phosphatidylinositol 4,5-bisphosphate 3-kinase catalytic subunit alpha isoform (Homo sapiens, UniProt P42336); assay: Inhibition of PI3Kalpha (unknown origin)
Chain of Phosphatidylinositol 4,5-bisphosphate 3-kinase catalytic subunit alpha isoform (P42336 whole entry, canonical isoform): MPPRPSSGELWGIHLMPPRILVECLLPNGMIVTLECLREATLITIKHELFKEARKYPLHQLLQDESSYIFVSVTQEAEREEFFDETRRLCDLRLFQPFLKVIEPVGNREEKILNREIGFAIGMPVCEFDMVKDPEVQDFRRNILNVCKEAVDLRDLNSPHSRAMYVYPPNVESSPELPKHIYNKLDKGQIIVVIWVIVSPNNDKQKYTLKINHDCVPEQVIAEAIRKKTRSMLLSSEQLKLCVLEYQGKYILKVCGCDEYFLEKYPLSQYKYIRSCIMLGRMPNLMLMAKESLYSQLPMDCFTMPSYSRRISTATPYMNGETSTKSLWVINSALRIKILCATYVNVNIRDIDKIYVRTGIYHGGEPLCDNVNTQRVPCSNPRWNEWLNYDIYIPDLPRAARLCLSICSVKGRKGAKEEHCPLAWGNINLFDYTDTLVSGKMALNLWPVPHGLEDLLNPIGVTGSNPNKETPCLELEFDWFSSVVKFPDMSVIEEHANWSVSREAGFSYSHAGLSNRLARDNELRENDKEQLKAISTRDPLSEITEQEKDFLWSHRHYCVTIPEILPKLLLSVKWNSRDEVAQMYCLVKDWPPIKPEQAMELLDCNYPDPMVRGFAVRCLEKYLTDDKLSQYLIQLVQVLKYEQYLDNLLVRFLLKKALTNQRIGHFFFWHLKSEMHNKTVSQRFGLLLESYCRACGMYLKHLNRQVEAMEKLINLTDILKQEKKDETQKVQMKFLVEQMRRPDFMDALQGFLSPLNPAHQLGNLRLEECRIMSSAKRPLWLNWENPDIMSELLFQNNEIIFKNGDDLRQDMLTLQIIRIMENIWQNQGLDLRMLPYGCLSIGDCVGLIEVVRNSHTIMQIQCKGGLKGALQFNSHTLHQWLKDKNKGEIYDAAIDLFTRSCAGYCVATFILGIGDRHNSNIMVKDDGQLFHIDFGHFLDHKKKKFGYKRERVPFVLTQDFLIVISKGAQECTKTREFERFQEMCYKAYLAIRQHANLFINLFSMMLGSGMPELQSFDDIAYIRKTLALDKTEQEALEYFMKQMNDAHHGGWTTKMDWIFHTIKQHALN

[29] = target: Phosphatidylinositol 4,5-bisphosphate 3-kinase catalytic subunit beta isoform (Homo sapiens, UniProt P42338); assay: Inhibition of PI3Kbeta (unknown origin)
Chain of Phosphatidylinositol 4,5-bisphosphate 3-kinase catalytic subunit beta isoform (P42338 whole entry, canonical isoform): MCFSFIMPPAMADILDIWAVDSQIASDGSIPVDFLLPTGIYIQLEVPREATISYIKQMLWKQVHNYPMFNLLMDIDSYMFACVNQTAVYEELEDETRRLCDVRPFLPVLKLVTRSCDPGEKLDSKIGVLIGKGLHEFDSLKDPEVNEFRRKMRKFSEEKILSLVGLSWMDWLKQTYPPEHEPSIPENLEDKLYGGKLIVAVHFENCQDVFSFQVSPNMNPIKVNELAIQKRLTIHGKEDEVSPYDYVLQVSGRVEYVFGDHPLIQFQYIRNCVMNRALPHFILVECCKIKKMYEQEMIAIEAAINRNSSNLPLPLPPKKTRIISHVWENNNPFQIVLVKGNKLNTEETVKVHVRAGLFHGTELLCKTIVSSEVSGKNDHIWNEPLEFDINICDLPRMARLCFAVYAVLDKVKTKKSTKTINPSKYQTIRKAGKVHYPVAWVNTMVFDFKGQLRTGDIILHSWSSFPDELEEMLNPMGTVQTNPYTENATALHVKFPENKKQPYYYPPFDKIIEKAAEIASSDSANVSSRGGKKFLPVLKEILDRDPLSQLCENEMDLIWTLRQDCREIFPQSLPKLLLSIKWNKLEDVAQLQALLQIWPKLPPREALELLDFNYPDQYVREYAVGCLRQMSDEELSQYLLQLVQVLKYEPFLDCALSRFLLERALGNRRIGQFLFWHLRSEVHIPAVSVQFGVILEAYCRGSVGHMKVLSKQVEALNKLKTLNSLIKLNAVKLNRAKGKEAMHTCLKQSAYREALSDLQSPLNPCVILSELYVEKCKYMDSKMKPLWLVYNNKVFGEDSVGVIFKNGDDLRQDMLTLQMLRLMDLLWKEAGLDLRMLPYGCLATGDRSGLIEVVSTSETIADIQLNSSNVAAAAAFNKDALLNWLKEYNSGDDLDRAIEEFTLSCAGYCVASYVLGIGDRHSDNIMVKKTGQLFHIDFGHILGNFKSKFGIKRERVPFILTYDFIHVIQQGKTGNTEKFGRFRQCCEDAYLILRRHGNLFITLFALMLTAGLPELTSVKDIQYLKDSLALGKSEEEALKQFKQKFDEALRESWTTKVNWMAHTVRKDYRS

[30] = target: Phosphatidylinositol 4,5-bisphosphate 3-kinase catalytic subunit gamma isoform (Homo sapiens, UniProt P48736); assay: Inhibition of PI3Kgamma (unknown origin)
Chain of Phosphatidylinositol 4,5-bisphosphate 3-kinase catalytic subunit gamma isoform (P48736 whole entry, canonical isoform): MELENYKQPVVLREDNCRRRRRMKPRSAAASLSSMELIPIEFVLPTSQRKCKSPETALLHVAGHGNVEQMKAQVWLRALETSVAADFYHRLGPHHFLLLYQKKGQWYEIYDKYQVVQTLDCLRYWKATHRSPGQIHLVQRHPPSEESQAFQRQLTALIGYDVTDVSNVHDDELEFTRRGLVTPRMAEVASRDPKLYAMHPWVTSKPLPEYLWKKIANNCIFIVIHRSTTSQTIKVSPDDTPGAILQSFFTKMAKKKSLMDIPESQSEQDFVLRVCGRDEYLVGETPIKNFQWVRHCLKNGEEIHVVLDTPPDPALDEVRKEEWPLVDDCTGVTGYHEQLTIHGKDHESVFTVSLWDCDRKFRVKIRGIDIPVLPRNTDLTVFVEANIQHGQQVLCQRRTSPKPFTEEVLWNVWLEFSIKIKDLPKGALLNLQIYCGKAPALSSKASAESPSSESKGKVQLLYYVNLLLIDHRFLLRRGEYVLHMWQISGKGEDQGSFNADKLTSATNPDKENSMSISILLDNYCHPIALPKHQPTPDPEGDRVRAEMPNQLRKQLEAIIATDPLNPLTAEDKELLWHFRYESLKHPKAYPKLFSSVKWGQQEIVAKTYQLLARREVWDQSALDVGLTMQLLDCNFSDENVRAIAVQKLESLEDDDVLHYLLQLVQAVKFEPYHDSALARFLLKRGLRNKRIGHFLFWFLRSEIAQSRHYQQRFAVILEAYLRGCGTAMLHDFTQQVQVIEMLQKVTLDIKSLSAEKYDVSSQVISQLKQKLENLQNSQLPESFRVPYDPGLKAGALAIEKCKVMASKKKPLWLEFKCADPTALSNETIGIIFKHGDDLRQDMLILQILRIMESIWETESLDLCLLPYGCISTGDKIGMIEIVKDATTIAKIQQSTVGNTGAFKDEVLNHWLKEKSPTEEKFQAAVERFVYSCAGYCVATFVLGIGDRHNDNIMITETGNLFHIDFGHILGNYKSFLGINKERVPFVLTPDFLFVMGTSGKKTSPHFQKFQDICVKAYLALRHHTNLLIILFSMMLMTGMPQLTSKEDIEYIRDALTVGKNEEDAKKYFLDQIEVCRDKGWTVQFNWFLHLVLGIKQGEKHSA

[31] = target: Phosphatidylinositol 4-kinase beta (Homo sapiens, UniProt Q9UBF8); assay: Inhibition of PI4Kbeta (unknown origin)
Chain of Phosphatidylinositol 4-kinase beta (Q9UBF8 whole entry): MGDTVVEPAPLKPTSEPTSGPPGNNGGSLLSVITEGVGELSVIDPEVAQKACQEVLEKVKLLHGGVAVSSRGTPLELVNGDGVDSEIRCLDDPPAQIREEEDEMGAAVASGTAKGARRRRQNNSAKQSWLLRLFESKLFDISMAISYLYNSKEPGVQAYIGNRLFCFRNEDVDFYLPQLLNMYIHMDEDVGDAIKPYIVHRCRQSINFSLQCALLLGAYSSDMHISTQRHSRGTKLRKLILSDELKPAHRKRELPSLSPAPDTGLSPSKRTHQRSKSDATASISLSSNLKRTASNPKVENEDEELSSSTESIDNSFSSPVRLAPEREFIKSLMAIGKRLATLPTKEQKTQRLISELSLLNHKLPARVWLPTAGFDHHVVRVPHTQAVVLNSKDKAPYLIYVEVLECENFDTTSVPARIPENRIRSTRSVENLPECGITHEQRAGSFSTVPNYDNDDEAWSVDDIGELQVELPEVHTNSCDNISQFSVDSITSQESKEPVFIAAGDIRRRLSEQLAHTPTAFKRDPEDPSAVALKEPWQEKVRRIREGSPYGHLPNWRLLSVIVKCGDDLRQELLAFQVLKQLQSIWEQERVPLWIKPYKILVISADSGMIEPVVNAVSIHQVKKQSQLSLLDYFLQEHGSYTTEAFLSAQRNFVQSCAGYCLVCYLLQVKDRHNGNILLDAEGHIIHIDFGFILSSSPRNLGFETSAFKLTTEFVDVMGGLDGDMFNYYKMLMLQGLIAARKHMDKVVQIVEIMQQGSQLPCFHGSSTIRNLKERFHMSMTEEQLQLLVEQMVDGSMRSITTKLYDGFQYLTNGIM

CLint scaled [1]: 85.5 mL/min/kg
IC50 [2]: 0.74 µM
SMILES: CC(C)(C)Nc1ncc(-c2ccnc(Nc3ccncc3)n2)c(CC2CC2)n1

IC50 [3]: 290 nM
SMILES: CNc1ncc(-c2ccnc(Nc3ccccc3)n2)c(CC2CC2)n1

CLint scaled [1]: 69.9 mL/min/kg
IC50 [3]: 210 nM
IC50 [4]: 330 nM
IC50 [2]: > 9.1 µM
SMILES: c1cc(Nc2nccc(-c3cncnc3CC3CC3)n2)ccn1

CLint scaled [1]: 63.2 mL/min/kg
IC50 [4]: 25 nM
IC50 [2]: 0.82 µM
Ratio IC50 (Homo sapiens [5]): 40
Ratio IC50 (Homo sapiens [6]): 10
Ratio IC50 (Homo sapiens [7]): > 100
Ratio IC50 (Homo sapiens [8]): > 100
Ratio IC50 (Homo sapiens [9]): > 100
inhibition [10]: Active
inhibition [11]: Active
inhibition [12]: Active
inhibition [13]: Active
inhibition [14]: Active
inhibition [15]: Active
inhibition [16]: Active
CL/F [17]: 30 mL/min/kg
CL (Mus musculus [18]): 33%
AUC(0-inf) [19]: 2.85 µM·h
AUC(0-inf) [20]: 6.73 µM·h
clearance [21]: 30 mL/min/kg
Vd [22]: 1.5 L/kg
half-life [23]: 72 min
Tmax [24]: 42 min
Cmax [25]: 2990 nM
bioavailability [26]: 47%
SMILES: CC(C)(O)CNc1ncc(-c2ccnc(Nc3ccncc3)n2)c(CC2CC2)n1
inhibition (Mus musculus [27]): tde
Activity (RKO): inactive

IC50 [3]: 410 nM
SMILES: CNc1ncc(-c2ccnc(N[C@H]3CC[C@H](N)CC3)n2)c(CC2CC2)n1

CLint scaled [1]: 86.7 mL/min/kg
IC50 [4]: 14 nM
IC50 [28]: 6.8 µM
IC50 [29]: > 9.1 µM
IC50 [30]: 1.9 µM
IC50 [2]: 2.9 µM
SMILES: CNc1ncc(-c2ccnc(Nc3ccncc3)n2)c(CC2CC2)n1

CLint scaled [1]: 67 mL/min/kg
IC50 [2]: 0.5 µM
SMILES: CC(C)(C)CNc1ncc(-c2ccnc(Nc3ccncc3)n2)c(CC2CC2)n1

IC50 [3]: 6300 nM
SMILES: CNc1ncc(-c2ccnc(NCCCO)n2)c(CC2CC2)n1

CLint scaled [1]: 82.6 mL/min/kg
IC50 [31]: 3.8 µM
IC50 [28]: 6.2 µM
IC50 [29]: > 9.1 µM
IC50 [30]: 8.5 µM
IC50 [2]: 7 µM
SMILES: CNc1ncc(-c2ccnc(N[C@H]3CC[C@H](O)CC3)n2)c(CC2CC2)n1

CLint scaled [1]: 74.8 mL/min/kg
IC50 [2]: 3.7 µM
SMILES: c1ccc(CNc2ncc(-c3ccnc(Nc4ccncc4)n3)c(CC3CC3)n2)cc1

CLint scaled [1]: 84.7 mL/min/kg
IC50 [2]: 8.5 µM
SMILES: COc1ncc(-c2ccnc(Nc3ccncc3)n2)c(CC2CC2)n1

IC50 [3]: 3400 nM
SMILES: CNc1ncc(-c2ccnc(NC3CCCCC3)n2)c(CC2CC2)n1

CLint scaled [1]: 65.8 mL/min/kg
IC50 [3]: 240 nM
IC50 [4]: 270 nM
IC50 [2]: 4.2 µM
SMILES: c1cc(Nc2nccc(-c3cnc(NC4CCOCC4)nc3CC3CC3)n2)ccn1

IC50 [3]: 130 nM
SMILES: CNc1ncc(-c2ccnc(Nc3cnc4ccccc4c3)n2)c(CC2CC2)n1

CLint scaled [1]: 72.8 mL/min/kg
inhibition [10]: Active
inhibition [11]: Active
inhibition [12]: Active
inhibition [13]: Active
inhibition [14]: Active
SMILES: Nc1ncc(-c2ccnc(Nc3ccncc3)n2)c(CC2CC2)n1
